Activity calls are given as the source filed them. The rule behind the calls is not given here.
Experiments:
Format in all cases: cell-based
[1] = Inhibition of Influenza A virus (A/Viet Nam/1203/2004(H5N1)) hemagglutininin-mediated viral entry into human A549 cells after 48 hrs postinfection by luminometric analysis
In short: (§1)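 A549 cells seeded at 5 × 10⁴ per well; test compounds added 15 min before HIV-luc pseudovirions bearing the H5N1 HA (Qinghai or Viet Nam strain) or VSV-G envelope, then incubated. Pseudovirion supernatants were filtered and used directly for infection.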

[2] = Inhibition of Influenza A virus (A/Bar-headed Goose/Qinghai/59/05(H5N1)) hemagglutininin-mediated viral entry into human A549 cells after 48 hrs postinfection by luminometric analysis; in short: as §1
A549 [3] = test: Inhibition of Vesicular stomatitis virus envelope glycoprotein-mediated viral entry into human A549 cells after 48 hrs postinfection by luminometric analysis; in short: as §1
A549 [4] = test: Cytotoxicity against human A549 cells after 48 hrs; details: a549, 48 h

C[C@@H]1CC[C@@]2(OC1)O[C@H]1C[C@H]3[C@@H]4C[C@H](O[C@@H]5O[C@@H](C)[C@H](O)[C@@H](O)[C@H]5O)[C@H]5C[C@@H](O[C@@H]6O[C@H](CO)[C@@H](O[C@@H]7O[C@@H](C)[C@H](O)[C@@H](O)[C@H]7O)[C@H](O)[C@H]6O[C@@H]6O[C@@H](C)[C@H](O)[C@@H](O)[C@H]6O)CC[C@]5(C)[C@H]4CC[C@]3(C)[C@H]1[C@@H]2C
IC50 [1]: > 50 µM | IC50 [2]: > 50 µM | inhibition (A549 [3]): inactive | Activity (A549 [4]): Non-toxic

CC(=O)O[C@H]1C[C@@H]2[C@H](CC[C@]3(C)[C@@H]4[C@H](C[C@@H]23)O[C@]2(CC[C@@H](C)CO2)[C@H]4C)[C@@]2(C)CC[C@H](O[C@@H]3O[C@H](CO)[C@@H](O[C@@H]4O[C@@H](C)[C@H](O)[C@@H](O)[C@H]4O)[C@H](O)[C@H]3O[C@@H]3O[C@@H](C)[C@H](O)[C@@H](O)[C@H]3O)C[C@H]12
IC50 [1]: 9.3 µM | IC50 [2]: 7.6 µM | inhibition (A549 [3]): inactive | Activity (A549 [4]): Non-toxic

C[C@@H]1CC[C@@]2(OC1)O[C@H]1C[C@H]3[C@@H]4C[C@H](O)[C@H]5C[C@@H](O[C@@H]6O[C@H](CO)[C@@H](O[C@@H]7O[C@@H](C)[C@H](O)[C@@H](O)[C@H]7O)[C@H](O)[C@H]6O[C@@H]6O[C@@H](C)[C@H](O)[C@@H](O)[C@H]6O)CC[C@]5(C)[C@H]4CC[C@]3(C)[C@H]1[C@@H]2C
IC50 [1]: 7.8 µM | IC50 [2]: 7.2 µM | inhibition (A549 [3]): inactive | Activity (A549 [4]): Non-toxic

CCS[C@@H]1O[C@H](CO)[C@@H](O[C@@H]2O[C@@H](C)[C@H](O)[C@@H](O)[C@H]2O)[C@H](O)[C@H]1O[C@@H]1O[C@@H](C)[C@H](O)[C@@H](O)[C@H]1O
IC50 [1]: > 50 µM | IC50 [2]: > 50 µM | inhibition (A549 [3]): inactive | Activity (A549 [4]): Non-toxic

C[C@@H]1CC[C@@]2(OC1)O[C@H]1C[C@H]3[C@@H]4C[C@H](O)[C@H]5C[C@@H](O[C@@H]6O[C@H](CO)[C@@H](O[C@@H]7OC[C@H](O)[C@H](O)[C@H]7O)[C@H](O)[C@H]6O[C@@H]6OC[C@H](O)[C@H](O)[C@H]6O)CC[C@]5(C)[C@H]4CC[C@]3(C)[C@H]1[C@@H]2C
IC50 [1]: > 50 µM | IC50 [2]: > 50 µM | inhibition (A549 [3]): inactive | Activity (A549 [4]): Non-toxic

COC(=O)[C@]12CC[C@@H](C)[C@H](C)[C@H]1C1=CC[C@@H]3[C@@]4(C)CC[C@H](O[C@@H]5O[C@H](CO)[C@@H](O[C@@H]6O[C@@H](C)[C@H](O)[C@@H](O)[C@H]6O)[C@H](O)[C@H]5O[C@@H]5O[C@@H](C)[C@H](O)[C@@H](O)[C@H]5O)C(C)(C)[C@@H]4CC[C@@]3(C)[C@]1(C)CC2
IC50 [1]: 8.5 µM | IC50 [2]: 6 µM | inhibition (A549 [3]): inactive | Activity (A549 [4]): Non-toxic

CO[C@@H]1[C@@H](O)[C@@H](O)[C@H](O[C@H]2[C@H](O[C@H]3CC[C@@]4(C)[C@H](C3)[C@@H](O)C[C@@H]3[C@@H]4CC[C@]4(C)[C@@H]5[C@H](C[C@@H]34)O[C@]3(CC[C@@H](C)CO3)[C@H]5C)O[C@H](CO)[C@@H](O[C@@H]3O[C@@H](C)[C@H](OC)[C@@H](O)[C@H]3O)[C@@H]2O)O[C@H]1C
IC50 [1]: 24 µM | inhibition (A549 [3]): inactive | Activity (A549 [4]): Non-toxic

C[C@@H]1CC[C@@]2(OC1)O[C@H]1C[C@H]3[C@@H]4C[C@H](O)[C@H]5C[C@@H](O)CC[C@]5(C)[C@H]4CC[C@]3(C)[C@H]1[C@@H]2C [CHLOROGENIN]
IC50 [1]: > 50 µM | IC50 [2]: > 50 µM

CO[C@@H]1[C@@H](O[C@@H]2O[C@@H](C)[C@H](O)[C@@H](O)[C@H]2O)[C@H](O[C@H]2CC[C@@]3(C)[C@H](C2)[C@@H](O)C[C@@H]2[C@@H]3CC[C@]3(C)[C@@H]4[C@H](C[C@@H]23)O[C@]2(CC[C@@H](C)CO2)[C@H]4C)O[C@H](CO)[C@H]1O[C@@H]1O[C@@H](C)[C@H](O)[C@@H](O)[C@H]1O
IC50 [1]: 13 µM | IC50 [2]: 25 µM | inhibition (A549 [3]): inactive | Activity (A549 [4]): Non-toxic

C[C@@H]1CC[C@@]2(OC1)O[C@H]1C[C@H]3[C@@H]4C[C@@H](O)[C@H]5C[C@@H](O[C@@H]6O[C@H](CO)[C@@H](O[C@@H]7O[C@@H](C)[C@H](O)[C@@H](O)[C@H]7O)[C@H](O)[C@H]6O[C@@H]6O[C@@H](C)[C@H](O)[C@@H](O)[C@H]6O)CC[C@]5(C)[C@H]4CC[C@]3(C)[C@H]1[C@@H]2C
IC50 [1]: 11 µM | IC50 [2]: 18 µM | inhibition (A549 [3]): inactive | Activity (A549 [4]): Non-toxic

CO[C@@H]1[C@@H](O)[C@H](C)O[C@@H](O[C@H]2[C@H](O[C@H]3CC[C@@]4(C)[C@H](C3)[C@@H](O)C[C@@H]3[C@@H]4CC[C@]4(C)[C@@H]5[C@H](C[C@@H]34)O[C@]3(CC[C@@H](C)CO3)[C@H]5C)O[C@H](CO)[C@@H](O[C@@H]3O[C@@H](C)[C@H](O)[C@@H](OC)[C@H]3O)[C@@H]2O)[C@@H]1O
IC50 [1]: 16 µM | IC50 [2]: 28 µM | inhibition (A549 [3]): inactive | Activity (A549 [4]): Non-toxic

COC[C@H]1O[C@@H](O[C@H]2CC[C@@]3(C)[C@H](C2)[C@@H](O)C[C@@H]2[C@@H]3CC[C@]3(C)[C@@H]4[C@H](C[C@@H]23)O[C@]2(CC[C@@H](C)CO2)[C@H]4C)[C@H](O[C@@H]2O[C@@H](C)[C@H](O)[C@@H](O)[C@H]2O)[C@@H](O)[C@@H]1O[C@@H]1O[C@@H](C)[C@H](O)[C@@H](O)[C@H]1O
IC50 [1]: 9 µM | IC50 [2]: 12 µM | inhibition (A549 [3]): inactive | Activity (A549 [4]): Non-toxic

C[C@@H]1O[C@@H](O[C@H]2[C@H](O)[C@@H](O[C@@H]3O[C@@H](C)[C@H](O)[C@@H](O)[C@H]3O)C(O)O[C@@H]2CO)[C@H](O)[C@H](O)[C@H]1O (some centres not stated) [CHACOTRIOSE]
IC50 [1]: > 50 µM | IC50 [2]: > 50 µM | inhibition (A549 [3]): inactive | Activity (A549 [4]): Non-toxic

CO[C@H]1[C@H](O[C@H]2[C@H](O[C@H]3CC[C@@]4(C)[C@H](C3)[C@@H](O)C[C@@H]3[C@@H]4CC[C@]4(C)[C@@H]5[C@H](C[C@@H]34)O[C@]3(CC[C@@H](C)CO3)[C@H]5C)O[C@H](CO)[C@@H](O[C@@H]3O[C@@H](C)[C@H](O)[C@@H](O)[C@H]3OC)[C@@H]2O)O[C@@H](C)[C@H](O)[C@H]1O
IC50 [1]: 15 µM | IC50 [2]: 31 µM | inhibition (A549 [3]): inactive | Activity (A549 [4]): Non-toxic

C[C@@H]1CC[C@@]2(OC1)O[C@H]1C[C@H]3[C@@H]4CC(=O)[C@H]5C[C@@H](O[C@@H]6O[C@H](CO)[C@@H](O[C@@H]7O[C@@H](C)[C@H](O)[C@@H](O)[C@H]7O)[C@H](O)[C@H]6O[C@@H]6O[C@@H](C)[C@H](O)[C@@H](O)[C@H]6O)CC[C@]5(C)[C@H]4CC[C@]3(C)[C@H]1[C@@H]2C
IC50 [1]: 12 µM | IC50 [2]: 20 µM | inhibition (A549 [3]): inactive | Activity (A549 [4]): Non-toxic
